Active and inactive are the calls of the source. The rule behind the calls is not given here.
Columns and labels:
[1] = Toxicity against human HuH7 cells after 2 days by XTT assay; assay type: cell-based, Huh-7
Summary of the method: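 Huh-7 hepatoma cells seeded at 2 x 10^4/well, allowed to attach 6–8 h, then exposed to 200, 100, 50, 10 and 1 ug/mL with a DMSO control for two days at 37 °C. Viability by XTT, 4 h at 37 °C, absorbance 450–500 nm.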

[2] = test system: Mycobacterium tuberculosis; assay: Antimycobacterial activity against Mycobacterium tuberculosis H37Rv assessed as inhibition of microbial growth by radiometric-BACTEC assay; assay type: functional
[3] = test system: Mycobacterium tuberculosis; assay: Antimycobacterial activity against Mycobacterium tuberculosis H37Ra assessed as inhibition of microbial growth at 50 ug/ml incubated for 6 days by MABA method; assay type: functional; settings: 144 h, read-out: GI
Summary of the method: (§1)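 Microplate alamar blue assay in 7H9GC medium. Compounds dissolved in DMSO at 10 mg/mL (stock), diluted to 100, 50, 25, 10, 5, 1 and 0.5 ug/mL, each in triplicate. Frozen inoculum added at final 2.5 x 10^5 CFU/mL. Bacteria-alone and medium-alone control wells. Read by colour change and fluorescence. % inhibition = (test − M bkg)/(B − M bkg) x 100, mean of two experiments. MIC50 = lowest concentration giving ≥50% inhibition.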

[4] = test system: Mycobacterium tuberculosis; assay: Antimycobacterial activity against Mycobacterium tuberculosis H37Ra assessed as inhibition of microbial growth at 10 ug/ml incubated for 6 days by MABA method; assay type: functional; settings: 144 h, read-out: GI; summary of the method: as §1
[5] = Toxicity against human HuH7 cells after 2 days by [3H]thymidine incorporation assay; assay type: cell-based, Huh-7
Summary of the method: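 Huh-7 cells plated at 1 x 10^4/well and exposed in triplicate to 200, 100, 50, 10 and 1 ug/mL with a DMSO control for two days at 37 °C. Pulsed with 0.5 uCi/well [3H]-thymidine for 12–18 h, harvested onto filters, incorporation counted by liquid scintillation.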

[6] = test system: Mycobacterium tuberculosis; assay: Antimycobacterial activity against Mycobacterium tuberculosis H37Ra assessed as inhibition of microbial growth at 5 ug/ml incubated for 6 days by MABA method; assay type: functional; settings: 144 h, read-out: GI; summary of the method: as §1
Mycobacterium avium [7] = assay: Antimycobacterial activity against Mycobacterium avium ATCC 25291 assessed as inhibition of microbial growth at 100 ug/ml incubated for 6 days by MABA method; assay type: functional, Mycobacterium avium subsp. avium ATCC 25291; settings: ATCC 25291, 144 h, read-out: GI; summary of the method: as §1
[8] = test system: Mycobacterium tuberculosis; assay: Antimycobacterial activity against Mycobacterium tuberculosis H37Ra assessed as inhibition of microbial growth incubated for 6 days by MABA method; assay type: functional; settings: 144 h; summary of the method: as §1
Mycobacterium avium [9] = assay: Antimycobacterial activity against Mycobacterium avium ATCC 25291 assessed as inhibition of microbial growth at 10 ug/ml incubated for 6 days by MABA method; assay type: functional, Mycobacterium avium subsp. avium ATCC 25291; settings: ATCC 25291, 144 h, read-out: GI; summary of the method: as §1
[10] = test system: Mycobacterium tuberculosis; assay: Antimycobacterial activity against Mycobacterium tuberculosis H37Ra assessed as inhibition of microbial growth at 0.5 ug/ml incubated for 6 days by MABA method; assay type: functional; settings: 144 h, read-out: GI; summary of the method: as §1
Mycobacterium avium [11] = assay: Antimycobacterial activity against Mycobacterium avium ATCC 25291 assessed as inhibition of microbial growth at 50 ug/ml incubated for 6 days by MABA method; assay type: functional, Mycobacterium avium subsp. avium ATCC 25291; settings: ATCC 25291, 144 h, read-out: GI; summary of the method: as §1
[12] = test system: Mycobacterium tuberculosis; assay: Potency index, ratio of MIC50 for cycloserine to MIC50 for compound against Mycobacterium tuberculosis H37Ra incubated for 6 days by MABA method; assay type: functional
Mycobacterium avium [13] = assay: Antimycobacterial activity against Mycobacterium avium ATCC 25291 assessed as inhibition of microbial growth incubated for 6 days by MABA method; assay type: functional, Mycobacterium avium subsp. avium ATCC 25291; settings: ATCC 25291, 144 h; summary of the method: as §1
[14] = test system: Mycobacterium tuberculosis; assay: Antimycobacterial activity against Mycobacterium tuberculosis H37Ra assessed as inhibition of microbial growth at 100 ug/ml incubated for 6 days by MABA method; assay type: functional; settings: 144 h, read-out: GI; summary of the method: as §1
Mycobacterium avium [15] = assay: Antimycobacterial activity against Mycobacterium avium ATCC 25291 assessed as inhibition of microbial growth at 0.5 to 100 ug/ml incubated for 6 days by MABA method; assay type: functional, Mycobacterium avium subsp. avium ATCC 25291; summary of the method: as §1
[16] = test system: Mycobacterium tuberculosis; assay: Antimycobacterial activity against Mycobacterium tuberculosis H37Ra assessed as inhibition of microbial growth at 0.5 to 100 ug/ml incubated for 6 days by MABA method; assay type: functional; summary of the method: as §1
Mycobacterium avium [17] = assay: Antimycobacterial activity against Mycobacterium avium ATCC 25291 assessed as inhibition of microbial growth at 2 ug/ml incubated for 6 days by MABA method; assay type: functional, Mycobacterium avium subsp. avium ATCC 25291; settings: ATCC 25291, 144 h, read-out: GI
[18] = test system: Mycobacterium tuberculosis; assay: Antimycobacterial activity against Mycobacterium tuberculosis H37Rv assessed as inhibition of microbial growth at 2 ug/ml by radiometric-BACTEC assay; assay type: functional, organism-based
[19] = test system: Mycobacterium tuberculosis; assay: Antimycobacterial activity against Mycobacterium tuberculosis H37Ra assessed as inhibition of microbial growth at 0.1 ug/ml incubated for 6 days by MABA method; assay type: functional; settings: 144 h, read-out: GI
[20] = test system: Mycobacterium tuberculosis; assay: Antimycobacterial activity against Mycobacterium tuberculosis H37Rv assessed as inhibition of microbial growth at 1 ug/ml by radiometric-BACTEC assay; assay type: functional; settings: read-out: GI
[21] = test system: Mycobacterium tuberculosis; assay: Antimycobacterial activity against Mycobacterium tuberculosis H37Ra assessed as inhibition of microbial growth at 15 to 20 ug/ml incubated for 6 days by MABA method; assay type: functional

SMILES	CC50 at 48 h [1]	inhibition of growth at 50 µg/mL [3]	CC50 at 48 h [5]	inhibition of growth at 100 µg/mL (Mycobacterium avium [7])	MIC50 [8]	inhibition of growth at 100 µg/mL [14]	growth inhibition (GI) (Mycobacterium avium [15])	further results
O=c1[nH]c(=S)c(CO)cn1[C@@H]1O[C@H](CO)[C@@H](O)[C@@H]1O	> 100 µg/mL	100%	> 100 µg/mL	73%	0.5 µg/mL	100%	–	MIC50 [2]: 1 µg/mL; inhibition of growth at 10 µg/mL [4]: 90%; inhibition of growth at 5 µg/mL [6]: 70%; inhibition of growth at 10 µg/mL (Mycobacterium avium [9]): 50%; inhibition of growth at 0.5 µg/mL [10]: 50%; inhibition of growth at 50 µg/mL (Mycobacterium avium [11]): 58%; Ratio [12]: 10; MIC50 (Mycobacterium avium [13]): 10 µg/mL
CCc1cn([C@H]2O[C@@H](CO)[C@H](O)[C@H]2F)c(=O)[nH]c1=O (single isomer, unassigned)	> 100 µg/mL	–	> 100 µg/mL	–	–	–	0%	growth inhibition (GI) [16]: 0%
CO[C@H]1/C=C/O[C@@]2(C)Oc3c(C)c(O)c4c(O)c(c(/C=N/N5CCN(C)CC5)c(O)c4c3C2=O)NC(=O)/C(C)=C\C=C\[C@H](C)[C@H](O)[C@@H](C)[C@@H](O)[C@@H](C)[C@H](OC(C)=O)[C@@H]1C [RIFAMPIN]	–	–	–	–	–	–	–	inhibition of growth at 2 µg/mL (Mycobacterium avium [17]): 90%; inhibition of growth at 0.5 µg/mL [10]: 100%; growth inhibition (GI) [18]: inactive
CCc1cn([C@@H]2O[C@H](COC(C)=O)[C@@H](OC(C)=O)[C@@H]2F)c(=O)[nH]c1=O	> 100 µg/mL	55%	> 100 µg/mL	35%	–	68%	–	–
NNC(=O)c1ccncc1 [ISONIAZID]	–	–	–	–	–	–	–	inhibition of growth at 0.1 µg/mL [19]: 10%; inhibition of growth at 1 µg/mL [20]: 100%
CCc1cn([C@@H]2O[C@H](CO)[C@@H](Br)[C@@H]2F)c(=O)[nH]c1=O	> 100 µg/mL	65%	> 100 µg/mL	–	5 µg/mL	78%	0%	inhibition of growth at 10 µg/mL [4]: 56%; inhibition of growth at 5 µg/mL [6]: 50%
CCc1cn([C@@H]2O[C@H](CO)C[C@@H]2F)c(=O)[nH]c1=O	> 100 µg/mL	–	> 100 µg/mL	25%	–	25%	–	–
CCc1cn2c(nc1=O)O[C@@H]1[C@H](F)[C@H]2O[C@@H]1CO	> 100 µg/mL	25%	> 100 µg/mL	50%	–	25%	–	inhibition of growth at 50 µg/mL (Mycobacterium avium [11]): 25%
O=c1[nH]c(=O)n([C@@H]2O[C@H](CO)[C@@H](O)[C@@H]2O)cc1CO	> 100 µg/mL	–	> 100 µg/mL	–	–	–	0%	growth inhibition (GI) [16]: 0%
CC[C@H]1OC(=O)[C@H](C)[C@@H](O[C@H]2C[C@@](C)(OC)[C@@H](O)[C@H](C)O2)[C@H](C)[C@@H](O[C@@H]2O[C@H](C)C[C@H](N(C)C)[C@H]2O)[C@](C)(OC)C[C@@H](C)C(=O)[C@H](C)[C@@H](O)[C@]1(C)O [CLARITHROMYCIN]	–	–	–	–	–	–	–	inhibition of growth at 2 µg/mL (Mycobacterium avium [17]): 100%
CCc1cn([C@@H]2O[C@H](CO)[C@@H](O)[C@@H]2F)c(=O)[nH]c1=S	> 100 µg/mL	50%	> 100 µg/mL	35%	50 µg/mL	60%	–	inhibition of growth at 50 µg/mL (Mycobacterium avium [11]): 25%
COCc1cn([C@@H]2O[C@H](CO)[C@@H](O)[C@@H]2O)c(=O)nc1N	> 100 µg/mL	60%	> 100 µg/mL	20%	–	80%	–	inhibition of growth at 10 µg/mL [4]: 50%
CCc1cn([C@@H]2O[C@H](CO)[C@@H](O)[C@@H]2F)c(=O)nc1N	> 100 µg/mL	–	> 100 µg/mL	–	100 µg/mL	50%	0%	–
CCc1cn([C@@H]2O[C@H](CO)[C@@H](N=[N+]=[N-])[C@@H]2F)c(=O)[nH]c1=O	> 100 µg/mL	–	> 100 µg/mL	–	–	–	0%	growth inhibition (GI) [16]: 0%
N[C@@H]1CONC1=O [CYCLOSERINE]	–	100%	–	–	5 µg/mL	100%	–	inhibition of growth at 10 µg/mL [4]: 60%; inhibition of growth at 5 µg/mL [6]: 50%; growth inhibition (GI) [21]: 80%

Reference: ChEMBL document CHEMBL2046352, “Discovery of novel 5-(ethyl or hydroxymethyl) analogs of 2'-'up' fluoro (or hydroxyl) pyrimidine nucleosides as a new class of Mycobacterium tuberculosis, Mycobacterium bovis and Mycobacterium avium inhibitors” (Bioorg Med Chem, 2012)
